Here are results for 23 compounds from ChEMBL document CHEMBL1133735, “Synthesis, in vitro anti-breast cancer activity, and intracellular decomposition of amino acid methyl ester and alkyl amide phosphoramidate monoesters of 3'-azido-3'-deoxythymidine (AZT)” (J Med Chem, 2000).

Data set [1] can be described thus: Partition coefficient (logP). It counts as physicochemical. As to conditions: octanol/water. The method, boiled down: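 Octanol and water pre-equilibrated (shaken 6 h, stood overnight); ~0.5 mg compound added, shaken 1 h at room temperature, centrifuged 1 h at 1000 rpm, left 30 h to equilibrate. Each phase read by UV absorbance, concentration from extinction coefficients via Beer-Lambert using standard curves over 2-300 µM. Duplicate or triplicate; mean of two values within 15%.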

In data set [2] the test system is MCF7. The data set can be described thus: In vitro cytotoxic concentration required to reduce MCF-7 cell growth by 50%. The class given is functional. As to conditions: Homo sapiens. The method, boiled down: (§1)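 MCF-7 cells kept in RPMI 1640 with 10% heat-inactivated FBS, penicillin and streptomycin; 5×10^4 to 6×10^4 cells per well dosed with compound in PBS at final 0.001, 0.01, 0.1, 1, 10 and 100 µM; 48 h at 37 °C, 10% CO2. Brief trypsin release, viable cells counted by trypan blue exclusion; triplicate, untreated wells as control. CC50 = concentration giving 50% growth reduction versus control.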

Data set [3] relates to CCRF-CEM. Kind of data set: Tested for intracellular levels of AZT phosphate against CEM cell lines. It counts as functional, Homo sapiens. The method, boiled down:
(§2)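 About 1.5×10^6 MCF-7 or 3×10^6 CEM cells exposed to 100 µM compound for 17 h, then medium removed. Phosphorylated fractions (phosphates plus phosphoramidate) dephosphorylated with potato acid phosphatase in potassium hydrogen phthalate buffer, 4 h at 37 °C, dried, reconstituted in FPIA buffer; AZT quantified by RIA and phosphorylated amounts extrapolated. Reported as pmol per million cells.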

Data set [4] has as its system CCRF-CEM. Kind of data set: Cytotoxic activity against CEM cell lines. The class given is functional, Homo sapiens.
In data set [5] the test system is MCF7. Kind of data set: Cytotoxic activity against MCF-7 cell lines. It counts as functional, Homo sapiens. The method in brief: as §1
Data set [6] has as its system MCF7. The data set can be described thus: Tested for intracellular levels of AZT phosphate against MCF-7 cell lines. It counts as functional, Homo sapiens. The method, boiled down:
as §2

Data set [7] has as its system CCRF-CEM. The data set can be described thus: Tested for intracellular levels of phosphoramidate against CEM cell lines. The class given is functional, Homo sapiens. The method, boiled down: as §2
In data set [8] the test system is MCF7. The data set can be described thus: Tested for intracellular levels of phosphoramidate against MCF-7 cell lines. The class given is functional, Homo sapiens. The method in brief:
as §2

SMILES strings stand for the structures.

The compound `CNC(=O)CNP(=O)(O)OC[C@H]1O[C@@H](n2cc(C)c(=O)[nH]c2=O)C[C@@H]1N=[N+]=[N-]` came in with a logP in data set [1] of -1.15. In the data set on MCF7 [2], this compound gave a CC50 of 5 µM.
In turn, `COC(=O)[C@@H](NP(=O)(O)OC[C@H]1OC(n2cc(C)c(=O)[nH]c2=O)C[C@H]1N=[N+]=[N-])C(C)C` (stereo not given in full) displayed a lipophilicity (logP) in data set [1] of -1.56. The compound also gave a CC50 in the data set on MCF7 [2] of 6 µM.
For `COC(=O)[C@H](Cc1ccc(O)cc1)NP(=O)(O)OC[C@H]1OC(n2cc(C)c(=O)[nH]c2=O)C[C@H]1N=[N+]=[N-]` (stereo not given in full), in that order: -1.59 and 10 µM.
In the case of `Cc1cn([C@H]2C[C@H](N=[N+]=[N-])[C@@H](CO)O2)c(=O)[nH]c1=O` [ZIDOVUDINE], the Amount in the data set on CCRF-CEM [3] is reported as 810.9 pM (10e6*cells)-1; with MCF7 [6], 2658.4 pM (10e6*cells)-1. Also, the Cytotoxicity in the data set on CCRF-CEM [4] was found to be 14.3 µM; in the data set with MCF7 [5], 0.008 µM.
In data set [1], `Cc1cn(C2C[C@@H](N=[N+]=[N-])[C@@H](COP(=O)(O)N[C@@H](Cc3c[nH]c4ccccc34)C(=O)NC3CC3)O2)c(=O)[nH]c1=O` (stereo not given in full) had a logP of -1.39. Further, in the data set with MCF7 [2], the midpoint of cytotoxicity, the CC50, lay at 90 µM.
Taken in the same sequence, the figures for `CNC(=O)[C@@H](Cc1c[nH]c2ccccc12)NP(=O)(O)OC[C@H]1OC(n2cc(C)c(=O)[nH]c2=O)C[C@H]1N=[N+]=[N-]` (stereo not given in full) were -1.89 and more than 100 µM.
Taken in the same sequence, the figures for `Cc1cn(C2C[C@@H](N=[N+]=[N-])[C@@H](COP(=O)(O)N[C@@H](Cc3c[nH]c4ccccc34)C(=O)NC(C)C)O2)c(=O)[nH]c1=O` (stereo not given in full) were -1.3 and more than 100 µM.
The compound `COC(=O)[C@H](Cc1ccccc1)NP(=O)(O)OC[C@H]1O[C@@H](n2cc(C)c(=O)[nH]c2=O)C[C@@H]1N=[N+]=[N-]` yielded a logP in data set [1] of -1.84. Further, the Amount with CCRF-CEM [3] is reported as 120.7 pM (10e6*cells)-1; with CCRF-CEM [7], 7.8 pM (10e6*cells)-1; in the data set with MCF7 [6], 221 pM (10e6*cells)-1; with MCF7 [8] it was 295 pM (10e6*cells)-1. The Cytotoxicity was more than 100 µM with CCRF-CEM [4] and 0.4 µM in the data set on MCF7 [5]. In the data set on MCF7 [2], this compound displayed a CC50 of 0.4 µM.
Consider `CNC(=O)[C@H](CC(C)C)NP(=O)(O)OC[C@H]1OC(n2cc(C)c(=O)[nH]c2=O)C[C@H]1N=[N+]=[N-]` (stereo not given in full), for which the logP in data set [1] was -1.52. For the same compound, the CC50 with MCF7 [2] is more than 100 µM.
On to `COC(=O)[C@H](Cc1c[nH]c2ccccc12)NP(=O)(O)OC[C@H]1O[C@@H](n2cc(C)c(=O)[nH]c2=O)C[C@@H]1N=[N+]=[N-]`, for which the lipophilicity (logP) in data set [1] is -0.686. The Amount in the data set with CCRF-CEM [3] is recorded as 115.8 pM (10e6*cells)-1; in the data set on CCRF-CEM [7] it was 14.6 pM (10e6*cells)-1; with MCF7 [6], 196.5 pM (10e6*cells)-1; in the data set on MCF7 [8] it was 213.6 pM (10e6*cells)-1. The values for the Cytotoxicity in the data set with CCRF-CEM [4] and in the data set on MCF7 [5] were more than 100 µM and 0.059 µM, respectively. Also, the midpoint of cytotoxicity with MCF7 [2], the CC50, lay at 0.059 µM.
The compound `COC(=O)[C@@H](Cc1c[nH]c2ccccc12)NP(=O)(O)OC[C@H]1O[C@@H](n2cc(C)c(=O)[nH]c2=O)C[C@@H]1N=[N+]=[N-]` came in with a lipophilicity (logP) in data set [1] of -1.36. Besides, the CC50 in the data set on MCF7 [2] is more than 100 µM.
Taken in the same sequence, the figures for `CNC(=O)[C@@H](Cc1ccccc1)NP(=O)(O)OC[C@H]1OC(n2cc(C)c(=O)[nH]c2=O)C[C@H]1N=[N+]=[N-]` (stereo not given in full) were -1.7 and more than 100 µM.
For `COC(=O)[C@@H](Cc1ccccc1)NP(=O)(O)OC[C@H]1O[C@@H](n2cc(C)c(=O)[nH]c2=O)C[C@@H]1N=[N+]=[N-]`, in that order: -1.33 and more than 100 µM.
Taken in the same sequence, the figures for `CNC(=O)[C@H](Cc1ccc(O)cc1)NP(=O)(O)OC[C@H]1OC(n2cc(C)c(=O)[nH]c2=O)C[C@H]1N=[N+]=[N-]` (stereo not given in full) were -1.38 and more than 100 µM.
As for `CNC(=O)[C@H](Cc1ccccc1)NP(=O)(O)OC[C@H]1OC(n2cc(C)c(=O)[nH]c2=O)C[C@H]1N=[N+]=[N-]` (stereo not given in full), the logP in data set [1] is -1.49. In the data set on MCF7 [2], this compound came in with a CC50 of 1.4 µM.
In data set [1], `COC(=O)[C@H](C)NP(=O)(O)OC[C@H]1OC(n2cc(C)c(=O)[nH]c2=O)C[C@H]1N=[N+]=[N-]` (stereo not given in full) yielded a logP of -1.25. Also, in the data set on MCF7 [2], the CC50 was 5.8 µM.
As to `COC(=O)CNP(=O)(O)OC[C@H]1OC(n2cc(C)c(=O)[nH]c2=O)C[C@H]1N=[N+]=[N-]` (stereo not given in full), the logP in data set [1] is -1.24. Besides, the CC50 in the data set with MCF7 [2] is more than 100 µM.
Taken in the same sequence, the figures for `CNC(=O)[C@H](Cc1c[nH]c2ccccc12)NP(=O)(O)OC[C@H]1OC(n2cc(C)c(=O)[nH]c2=O)C[C@H]1N=[N+]=[N-]` (stereo not given in full) were -1.38 and 0.016 µM.
For `CNC(=O)[C@H](C)NP(=O)(O)OC[C@H]1OC(n2cc(C)c(=O)[nH]c2=O)C[C@H]1N=[N+]=[N-]` (stereo not given in full), in that order: -1.21 and more than 100 µM.
For `CNC(=O)[C@@H](NP(=O)(O)OC[C@H]1OC(n2cc(C)c(=O)[nH]c2=O)C[C@H]1N=[N+]=[N-])C(C)C` (stereo not given in full), in that order: -1.64 and 2.2 µM.
`CCNC(=O)[C@H](Cc1c[nH]c2ccccc12)NP(=O)(O)OC[C@H]1OC(n2cc(C)c(=O)[nH]c2=O)C[C@H]1N=[N+]=[N-]` (stereo not given in full) displayed a logP in data set [1] of -1.53. The compound further yielded a CC50 with MCF7 [2] of more than 100 µM.
For `COC(=O)[C@H](CC(C)C)NP(=O)(O)OC[C@H]1OC(n2cc(C)c(=O)[nH]c2=O)C[C@H]1N=[N+]=[N-]` (stereo not given in full), in that order: -1.5 and more than 100 µM.
For `Cc1cn(C2C[C@@H](N=[N+]=[N-])[C@@H](COP(=O)(O)N[C@@H](Cc3c[nH]c4ccccc34)C(=O)NC3CCCCC3)O2)c(=O)[nH]c1=O` (stereo not given in full), in that order: -0.914 and 16 µM.
